Laboratory results: ChEMBL document CHEMBL4033653, “Effect of 1,2,3-triazole salts, non-classical bioisosteres of miltefosine, on Leishmania amazonensis” (Bioorg Med Chem, 2017)
pIC50: −log10 of the molar value.

Legend:
[1] = test system: Leishmania amazonensis; assay: Induction of apoptosis in Leishmania amazonensis IFLA/BR/1967/PH8 promastigotes assessed as late apoptotic population at 10 uM after 24 hrs by Annexin V-FITC/PI staining based flow cytometric analysis (reference value: 2.62%); format: functional
In short: (§1)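 Exponential-phase WT promastigotes (1x10^7 cells/mL) cultured 24 h at 25 °C; stained annexin V-FITC plus PI, flow cytometry with 10,000 events gated on parasites; quadrant percentages; three independent experiments.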

[2] = test system: Leishmania amazonensis; assay: Induction of mitochondrial membrane potential loss in Leishmania amazonensis IFLA/BR/1967/PH8 promastigotes at 10 uM after 24 hrs by JC-1 staining-based spectrofluorometric analysis relative to control; format: functional
In short: (§2)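 Exponential WT promastigotes (1x10^7 cells/mL) treated 24 h at 25 °C; washed, JC-1 loaded, read at 485/528 and 540/600 nm; Δψm as 600/528 ratio, untreated = 100%; FCCP 20.0 µM for 30 min as positive control; three experiments in triplicate.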

[3] = test system: Leishmania amazonensis; assay: Induction of lipid inclusions in Leishmania amazonensis IFLA/BR/1967/PH8 promastigotes at 10 uM after 24 hrs by Nile Red satining-based spectrofluorometric analysis relative to control; format: functional
In short: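 WT (PH8) promastigotes at 1x10^7 cells/mL in exponential phase, cultured 24 h at 25 °C with or without 2.5–20.0 µM. Parasites incubated with Nile Red, then fluorescence measured spectrofluorometrically. Reported as arbitrary fluorescence units versus untreated parasites, mean of three experiments run in triplicate.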

[4] = test system: Leishmania amazonensis; assay: Antileishmanial activity against Leishmania amazonensis IFLA/BR/1967/PH8 amastigotes transfected with red fluorescent protein infected in murine macrophages after 72 hrs by fluorometric analysis; format: functional; conditions: IFLA/BR/1967/PH8, 72 h
In short: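 Infected murine macrophages treated 0.78-100.0 µM for 72 h; fluorescence read at 540/600 nm for RFP parasites (PH8) and 485/528 nm for GFP parasites (Josefa strain); IC50 from three independent experiments in duplicate.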

[5] = test system: Leishmania amazonensis; assay: Induction of ROS accumulation in Leishmania amazonensis IFLA/BR/1967/PH8 promastigotes at 2.5 uM after 72 hrs by H2DCFDA staining-based fluorometric analysis relative to control; format: functional
In short: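 WT (PH8) promastigotes in exponential phase, untreated or exposed to 2.5–20.0 µM at 25 °C. Cells adjusted to 2x10^7 promastigotes in PBS, then loaded with H2DCFDA for 30 min in the dark at room temperature. Fluorescence read at ex 485/em 528 nm. Positive control was miltefosine 22.0 µM. Reported as arbitrary fluorescence units, mean of three independent experiments.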

[6] = Cytotoxicity against mouse peritoneal macrophages after 72 hrs by MTT assay; format: cell-based, Peritoneal macrophage; conditions: peritoneal macrophages
[7] = test system: Leishmania amazonensis; assay: Antileishmanial activity against Leishmania amazonensis WHOM/BR/75/Josefa promastigotes transfected with green fluorescent protein after 72 hrs by MTT assay; format: functional
[8] = test system: Leishmania amazonensis; assay: Induction of apoptosis in Leishmania amazonensis IFLA/BR/1967/PH8 promastigotes assessed as necrotic population at 10 uM after 24 hrs by Annexin V-FITC/PI staining based flow cytometric analysis (reference value: 0.03%); format: functional; in short: as §1
[9] = test system: Leishmania amazonensis; assay: Induction of apoptosis in Leishmania amazonensis IFLA/BR/1967/PH8 promastigotes assessed as early apoptotic population at 10 uM after 24 hrs by Annexin V-FITC/PI staining based flow cytometric analysis (reference value: 5.29%); format: functional; in short: as §1
[10] = test system: Leishmania amazonensis; assay: Induction of apoptosis in Leishmania amazonensis IFLA/BR/1967/PH8 promastigotes assessed as necrotic population at 5 uM after 24 hrs by Annexin V-FITC/PI staining based flow cytometric analysis (reference value: 0.03%); format: functional; in short: as §1
[11] = test system: Leishmania amazonensis; assay: Induction of mitochondrial membrane potential loss in Leishmania amazonensis IFLA/BR/1967/PH8 promastigotes at 5 uM after 24 hrs by JC-1 staining-based spectrofluorometric analysis relative to control; format: functional; in short: as §2
[12] = Selectivity index, ratio of CC50 for mouse peritoneal macrophages to IC50 for Leishmania amazonensis IFLA/BR/1967/PH8 amastigotes transfected with red fluorescent protein
In short: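 SI = CC50 for mouse peritoneal macrophages / RFP amastigote IC50. […] IC50: macrophages infected with RFP-expressing PH8 parasites, treated with 0.78–100.0 µM for 72 h; fluorescence read at 540 nm excitation/600 nm emission. Three experiments in duplicate.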

[13] = test system: Leishmania amazonensis; assay: Induction of autophagy in Leishmania amazonensis IFLA/BR/1967/PH8 promastigotes at 20 uM after 24 hrs by MDC staining-based fluorometric analysis relative to control; format: functional
In short: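 Exponential WT promastigotes (1x10^7 cells/mL) treated 24 h at 25 °C; washed, adjusted to 10x10^6 cells/mL, 100 µM monodansylcadaverine 1 h dark at 25 °C; fluorescence 335/460 nm versus untreated; three independent experiments.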

[14] = test system: Leishmania amazonensis; assay: Induction of ROS accumulation in Leishmania amazonensis IFLA/BR/1967/PH8 promastigotes at 10 uM after 72 hrs by H2DCFDA staining-based fluorometric analysis relative to control; format: functional
In short: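 WT exponential-phase promastigotes treated at 25 °C; adjusted to 2x10^7 cells in PBS, loaded with H2DCFDA 30 min dark at room temperature; fluorescence 485/528 nm versus untreated; three independent experiments.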

[15] = Selectivity index, ratio of CC50 for mouse peritoneal macrophages to IC50 for Leishmania amazonensis WHOM/BR/75/Josefa amastigotes transfected with green fluorescent protein
In short: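 SI = CC50 for mouse peritoneal macrophages / GFP amastigote IC50. […] IC50: macrophages infected with GFP-expressing Josefa-strain parasites, treated with 0.78–100.0 µM for 72 h; fluorescence read at 485 nm excitation/528 nm emission. Three experiments in duplicate.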

[16] = test system: Leishmania amazonensis; assay: Induction of apoptosis in Leishmania amazonensis IFLA/BR/1967/PH8 promastigotes assessed as late apoptotic population at 20 uM after 24 hrs by Annexin V-FITC/PI staining based flow cytometric analysis (reference value: 2.62%); format: functional; in short: as §1
[17] = test system: Leishmania amazonensis; assay: Antileishmanial activity against Leishmania amazonensis IFLA/BR/1967/PH8 amastigotes infected in murine macrophages after 72 hrs by fluorometric analysis; format: functional; conditions: IFLA/BR/1967/PH8, 72 h
[18] = test system: Leishmania amazonensis; assay: Induction of apoptosis in Leishmania amazonensis IFLA/BR/1967/PH8 promastigotes assessed as early apoptotic population at 5 uM after 24 hrs by Annexin V-FITC/PI staining based flow cytometric analysis (reference value: 5.29%); format: functional; in short: as §1
[19] = Selectivity index, ratio of CC50 for mouse peritoneal macrophages to IC50 for Leishmania amazonensis IFLA/BR/1967/PH8 amastigotes
In short: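 SI = CC50 for mouse peritoneal macrophages / amastigote IC50. […] IC50: WT-infected macrophages treated with 0.78–100.0 µM in sterile water; burden scored by counting amastigotes and infected/uninfected cells in at least 200 macrophages. Three experiments in duplicate.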

[20] = test system: Leishmania amazonensis; assay: Antileishmanial activity against Leishmania amazonensis IFLA/BR/1967/PH8 promastigotes transfected with red fluorescent protein after 72 hrs by MTT assay; format: functional; conditions: IFLA/BR/1967/PH8, 72 h
[21] = test system: Leishmania amazonensis; assay: Induction of apoptosis in Leishmania amazonensis IFLA/BR/1967/PH8 promastigotes assessed as necrotic population at 2.5 uM after 24 hrs by Annexin V-FITC/PI staining based flow cytometric analysis (reference value: 0.03%); format: functional

- pIC50 [4]: 6.00
- pIC50 [17]: 6.05
Structure (SMILES): CC(=O)[O-].CCCCCCCCCCn1cc(CO)[n+](C)n1
- Activity [1]: 11.16%
- Activity [2]: 32.5%
- fold change (FC) [3]: 1.9
- Activity [5]: 38.4%
- CC50 at 72 h [6]: 116 µM
- pIC50 [7]: 5.48
- Activity [8]: 2.18%
- Activity [9]: 28.56%
- Activity [10]: 0.3%
- Activity [11]: 20%
- Ratio CC50/IC50 [12]: 115.9
- Activity [13]: 49.8%
- Activity [14]: 54%
- Ratio CC50/IC50 [15]: 144.9
- Activity [16]: 16.88%
- Activity [18]: 39.1%
- Ratio CC50/IC50 [19]: 128.8
- pIC50 [20]: 4.81
- Activity [21]: 0.16%
